Reference: BindingDB's records for doi:10.1021/jm2013198 (Bar-Ilan University, 2012)
pEC50: −log10 of the molar value.

Tests used:
P2Y purinoceptor 6 [1] = target: T1, P2Y purinoceptor 6 (Rattus norvegicus, UniProt Q63371); test: (§1) Agonist activity at rat P2Y purinoceptor 6 expressed in human 1321N1 cells assessed as increase in intracellular calcium concentration by spectrofluorimetry
Procedure, shortened: (§2)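 1321N1 astrocytoma cells lacking endogenous P2Y receptors, stably transfected with turkey P2Y1, human P2Y2, human P2Y4 or rat P2Y6, grown in DMEM with 5% FBS, penicillin/streptomycin and 500 µg/mL G-418. Fura-2-loaded cell suspensions were exposed at 37 °C in 10 mM Hepes-buffered saline, pH 7.4, with 1 mM CaCl2 and 1 mM MgCl2. Peak [Ca2+]i rise by dual-excitation spectrofluorometry across concentrations; EC50 from curve fits; three experiments on separate days per subtype.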

P2Y purinoceptor 6 [2] = target: T1, P2Y purinoceptor 6; test: as §1; procedure, shortened: as §2; remark: listed apart in the source
P2Y purinoceptor 4 [3] = target: T2, P2Y purinoceptor 4 (Homo sapiens, UniProt P51582); test: (§3) Agonist activity at human P2Y purinoceptor 4 expressed in human 1321N1 cells assessed as increase in intracellular calcium concentration by spectrofluorimetry
T2 sequence (P51582 whole entry): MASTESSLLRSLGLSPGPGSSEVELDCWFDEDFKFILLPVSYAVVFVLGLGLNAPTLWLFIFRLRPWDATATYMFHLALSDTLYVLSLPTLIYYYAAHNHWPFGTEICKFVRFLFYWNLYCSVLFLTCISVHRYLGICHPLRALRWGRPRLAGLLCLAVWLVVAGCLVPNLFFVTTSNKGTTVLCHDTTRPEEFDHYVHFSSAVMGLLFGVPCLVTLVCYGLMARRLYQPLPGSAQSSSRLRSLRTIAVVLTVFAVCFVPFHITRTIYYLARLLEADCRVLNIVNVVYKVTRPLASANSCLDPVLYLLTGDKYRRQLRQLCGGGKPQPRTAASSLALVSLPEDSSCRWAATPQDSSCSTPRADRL
Procedure, shortened: (§4)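 1321N1 astrocytoma cells (no endogenous P2Y receptors) stably expressing hP2Y4, grown in DMEM with 5% FBS, penicillin/streptomycin and 500 μg/mL G-418. Fura-2-loaded cell suspensions; compounds applied at various concentrations, 37 °C, 10 mM Hepes-buffered saline pH 7.4 with 1 mM CaCl2/MgCl2. Peak [Ca2+]i rise by dual-excitation fluorometry gives EC50; UTP reference agonist; three experiments on separate days.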

P2Y purinoceptor 4 [4] = target: T2, P2Y purinoceptor 4; test: as §3; procedure, shortened: as §4; remark: listed apart in the source
P2Y purinoceptor 1 [5] = target: T3, P2Y purinoceptor 1 (Meleagris gallopavo, UniProt P49652); test: (§5) Agonist activity at turkey P2Y purinoceptor 1 expressed in human 1321N1 cells assessed as increase in intracellular calcium concentration by spectrofluorimetry
T3 sequence (P49652 whole entry): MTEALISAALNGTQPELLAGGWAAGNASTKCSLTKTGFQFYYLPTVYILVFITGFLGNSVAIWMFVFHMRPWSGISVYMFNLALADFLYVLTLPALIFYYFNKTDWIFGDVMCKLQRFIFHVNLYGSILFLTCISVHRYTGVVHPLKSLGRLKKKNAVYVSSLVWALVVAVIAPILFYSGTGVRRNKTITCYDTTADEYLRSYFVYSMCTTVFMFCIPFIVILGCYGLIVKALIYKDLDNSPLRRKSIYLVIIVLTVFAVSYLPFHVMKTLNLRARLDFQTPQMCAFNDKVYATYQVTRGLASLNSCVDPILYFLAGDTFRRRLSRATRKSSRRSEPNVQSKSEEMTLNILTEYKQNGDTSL

P2Y purinoceptor 1 [6] = target: T3, P2Y purinoceptor 1; test: as §5; procedure, shortened: as §2; remark: listed apart in the source
P2Y purinoceptor 2 [7] = target: T4, P2Y purinoceptor 2 (Homo sapiens, UniProt P41231); test: (§6) Agonist activity at human P2Y purinoceptor 2 expressed in human 1321N1 cells assessed as increase in intracellular calcium concentration by spectrofluorimetry; procedure, shortened: as §2
T4 sequence (P41231 whole entry): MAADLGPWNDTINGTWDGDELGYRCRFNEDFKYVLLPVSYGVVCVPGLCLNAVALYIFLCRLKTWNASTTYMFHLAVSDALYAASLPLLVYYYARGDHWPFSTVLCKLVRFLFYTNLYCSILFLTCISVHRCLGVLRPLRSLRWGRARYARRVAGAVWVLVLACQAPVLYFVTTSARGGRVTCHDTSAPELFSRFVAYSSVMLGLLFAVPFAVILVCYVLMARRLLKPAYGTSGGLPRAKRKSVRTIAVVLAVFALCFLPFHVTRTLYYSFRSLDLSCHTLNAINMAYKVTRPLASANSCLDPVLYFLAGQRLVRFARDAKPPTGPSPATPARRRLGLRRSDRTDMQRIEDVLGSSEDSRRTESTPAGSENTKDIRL

P2Y purinoceptor 2 [8] = target: T4, P2Y purinoceptor 2; test: as §6; remark: listed apart in the source

T1 sequence (Q63371 whole entry): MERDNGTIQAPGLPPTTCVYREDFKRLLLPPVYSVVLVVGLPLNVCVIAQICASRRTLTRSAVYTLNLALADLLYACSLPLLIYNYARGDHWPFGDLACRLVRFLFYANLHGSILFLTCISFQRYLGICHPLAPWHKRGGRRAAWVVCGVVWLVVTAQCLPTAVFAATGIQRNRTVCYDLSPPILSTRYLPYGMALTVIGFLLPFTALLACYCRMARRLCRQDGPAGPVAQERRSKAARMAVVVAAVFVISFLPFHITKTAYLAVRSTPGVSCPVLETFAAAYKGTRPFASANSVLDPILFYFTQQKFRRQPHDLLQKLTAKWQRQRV

pEC50 (P2Y purinoceptor 6 [1])	pEC50 (P2Y purinoceptor 6 [2])	pEC50 (P2Y purinoceptor 1 [5])	SMILES	pEC50 (P2Y purinoceptor 4 [3])	pEC50 (P2Y purinoceptor 4 [4])	pEC50 (P2Y purinoceptor 1 [6])	pEC50 (P2Y purinoceptor 2 [7])	pEC50 (P2Y purinoceptor 2 [8])
–	–	5.52	BP(=O)(OP(=O)(O)OC[C@H]1O[C@@H](n2cnc3c(N)ncnc32)[C@H](O)[C@@H]1O)OP(=O)(O)OP(=O)(O)OC[C@H]1O[C@@H](n2cnc3c(N)ncnc32)[C@H](O)[C@@H]1O (some centres undefined)	–	–	5.52	–	–
5.89	5.89	5.16	BP(=O)(OP(=O)(O)OC[C@H]1O[C@@H](n2cnc3c(N)ncnc32)[C@H](O)[C@@H]1O)OP(=O)(O)OP(=O)(O)OC[C@H]1O[C@@H](n2ccc(=O)[nH]c2=O)[C@H](O)[C@@H]1O (some centres undefined)	–	–	–	4.19	–
4.68	4.68	6.30	BP(=O)(OP(=O)(O)OC[C@H]1O[C@@H](n2ccc(=O)[nH]c2=O)[C@H](O)[C@@H]1O)OP(=O)(O)OP(=O)(O)OC[C@H]1O[C@@H](n2cnc3c(N)ncnc32)[C@H](O)[C@@H]1O (some centres undefined)	–	–	6.30	–	–
5.71	5.71	–	BP(=O)(OP(=O)(O)OC[C@H]1O[C@@H](n2ccc(=O)[nH]c2=O)[C@H](O)[C@@H]1O)OP(=O)(O)OP(=O)(O)OC[C@H]1O[C@@H](n2ccc(=O)[nH]c2=O)[C@H](O)[C@@H]1O (some centres undefined)	–	–	–	–	–

Continued, molecule first:

SMILES	pEC50 (P2Y purinoceptor 6 [1])	pEC50 (P2Y purinoceptor 6 [2])	pEC50 (P2Y purinoceptor 1 [5])	pEC50 (P2Y purinoceptor 4 [3])	pEC50 (P2Y purinoceptor 4 [4])	pEC50 (P2Y purinoceptor 1 [6])	pEC50 (P2Y purinoceptor 2 [7])	pEC50 (P2Y purinoceptor 2 [8])
BP(=O)(OC[C@H]1O[C@@H](n2ccc(=O)[nH]c2=O)[C@H](O)[C@@H]1O)OP(=O)(O)OP(=O)(O)OC[C@H]1O[C@@H](n2ccc(=O)[nH]c2=O)[C@H](O)[C@@H]1O (some centres undefined)	6.14	6.14	–	–	–	–	–	–
BP(=O)(OC[C@H]1O[C@@H](n2ccc(=O)[nH]c2=O)[C@H](O)[C@@H]1O)OP(=O)(O)OP(=O)(O)OP(=O)(O)OC[C@H]1O[C@@H](n2ccc(=O)[nH]c2=O)[C@H](O)[C@@H]1O (some centres undefined)	4.44	4.44	–	5.03	5.03	–	–	–
BP(=O)(OC[C@H]1O[C@@H](n2cnc3c(N)ncnc32)[C@H](O)[C@@H]1O)OP(=O)(O)OP(=O)(O)OC[C@H]1O[C@@H](n2cnc3c(N)ncnc32)[C@H](O)[C@@H]1O (some centres undefined)	–	–	6.10	–	–	6.10	–	–
BP(=O)(OC[C@H]1O[C@@H](n2cnc3c(N)ncnc32)[C@H](O)[C@@H]1O)OP(=O)(O)OP(=O)(O)OP(=O)(O)OC[C@H]1O[C@@H](n2cnc3c(N)ncnc32)[C@H](O)[C@@H]1O (some centres undefined)	–	–	5.83	–	–	5.83	4.59	4.59
